Laboratory results published in ChEMBL document CHEMBL4689842, “EUbOPEN Chemogenomics Library wave 1” (2021).

Test system: HEK-293T
Test: Multiplex assay against HEK293T;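 as to Population Tubulin-Different-Phenotype (%): share of the cells with healthy nuclei that show this phenotype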
Format: toxicity, cell-based
Settings: human
Outline: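 Hoechst33342, BioTracker Green Microtubule Cytoskeleton Dye, MitoTracker Red and Annexin V Alexa Fluor 680 were added to live cells at seeding, and imaging on a CQ1 microscope at 37°C and 5% CO2 followed compound addition. Gating by CellPathfinder machine learning separated cells into Hoechst high-intensity objects or normal cells, then normal cells into healthy, pyknosed or fragmented nuclei, then pyknosed cells into mitotic or apoptotic. Per cents of healthy-nucleus cells are reported for the tubulin, mitochondrial-mass and membrane-permeability phenotypes.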

[1] = 12 h, 1 µM, compound concentration 1 uM, replicate 1
[2] = 12 h, 1 µM, compound concentration 1 uM, replicate 2
[3] = 12 h, 10 µM, compound concentration 10 uM, replicate 1
[4] = 12 h, 10 µM, compound concentration 10 uM, replicate 2
[5] = 24 h, 1 µM, compound concentration 1 uM, replicate 1
[6] = 24 h, 1 µM, compound concentration 1 uM, replicate 2
[7] = 24 h, 10 µM, compound concentration 10 uM, replicate 1
[8] = 24 h, 10 µM, compound concentration 10 uM, replicate 2
[9] = 48 h, 1 µM, compound concentration 1 uM, replicate 1
[10] = 48 h, 1 µM, compound concentration 1 uM, replicate 2
[11] = 48 h, 10 µM, compound concentration 10 uM, replicate 1
[12] = 48 h, 10 µM, compound concentration 10 uM, replicate 2

With CN(c1cc(C(F)(F)F)nc(OCCC(=O)O)n1)c1cccc2c1CCC2 the “Population Apoptotic (%)” value [1] was 44%, the “Population Fragmented Nuclei (%)” value [1] was 21% and the “Population Healthy Nuclei (%)” value [1] was 34%. For the same molecule, the “Population Hoechst High Intensity Objects (%)” value [1] was 14%, the “Population Membrane Permeable-Phenotype (%)” value [1] was 3% and the “Population Mitochondria Different-Phenotype (%)” value [1] was 67%. For the same molecule, the “Population Mitotic Cells (%)” value [1] was 55%, the “Population Normal (%)” value [1] was 85% and the “Population Pyknosed Nuclei (%)” value [1] was 44%. The “Population Tubulin-Different-Phenotype (%)” value [1] was 29%, the “Total Cell Count” value [1] was 189 and the “Population Apoptotic (%)” value [2] was 12%. For the same molecule, the “Population Fragmented Nuclei (%)” value [2] was 4%, the “Population Healthy Nuclei (%)” value [2] was 49% and the “Population Hoechst High Intensity Objects (%)” value [2] was 4%. The “Population Membrane Permeable-Phenotype (%)” value [2] was 8%, the “Population Mitochondria Different-Phenotype (%)” value [2] was 15% and the “Population Mitotic Cells (%)” value [2] was 87%. For the same molecule, the “Population Normal (%)” value [2] was 95%, the “Population Pyknosed Nuclei (%)” value [2] was 46% and the “Population Tubulin-Different-Phenotype (%)” value [2] was 14%. The “Total Cell Count” value [2] was 193, the “Population Apoptotic (%)” value [3] was 37% and the “Population Healthy Nuclei (%)” value [3] was 49%. The “Population Hoechst High Intensity Objects (%)” value [3] was 16%, the “Population Membrane Permeable-Phenotype (%)” value [3] was 1% and the “Population Mitochondria Different-Phenotype (%)” value [3] was 69%. For the same molecule, the “Population Mitotic Cells (%)” value [3] was 62%, the “Population Normal (%)” value [3] was 83% and the “Population Pyknosed Nuclei (%)” value [3] was 41%. The “Population Tubulin-Different-Phenotype (%)” value [3] was 28%, the “Total Cell Count” value [3] was 223 and the “Population Apoptotic (%)” value [4] was 8%. The “Population Fragmented Nuclei (%)” value [4] was 8%, the “Population Healthy Nuclei (%)” value [4] was 42% and the “Population Hoechst High Intensity Objects (%)” value [4] was 2%. For the same molecule, the “Population Membrane Permeable-Phenotype (%)” value [4] was 6%, the “Population Mitochondria Different-Phenotype (%)” value [4] was 14% and the “Population Mitotic Cells (%)” value [4] was 91%. The “Population Normal (%)” value [4] was 97%, the “Population Pyknosed Nuclei (%)” value [4] was 49% and the “Population Tubulin-Different-Phenotype (%)” value [4] was 9%. For the same molecule, the “Total Cell Count” value [4] was 233, the “Population Apoptotic (%)” value [5] was 34% and the “Population Fragmented Nuclei (%)” value [5] was 18%. For the same molecule, the “Population Healthy Nuclei (%)” value [5] was 30%, the “Population Hoechst High Intensity Objects (%)” value [5] was 11% and the “Population Membrane Permeable-Phenotype (%)” value [5] was 1%. The “Population Mitochondria Different-Phenotype (%)” value [5] was 53%, the “Population Mitotic Cells (%)” value [5] was 65% and the “Population Normal (%)” value [5] was 88%. For the same molecule, the “Population Pyknosed Nuclei (%)” value [5] was 51%, the “Population Tubulin-Different-Phenotype (%)” value [5] was 32% and the “Total Cell Count” value [5] was 193. For the same molecule, the “Population Apoptotic (%)” value [6] was 21%, the “Population Fragmented Nuclei (%)” value [6] was 8% and the “Population Healthy Nuclei (%)” value [6] was 65%. For the same molecule, the “Population Hoechst High Intensity Objects (%)” value [6] was 4%, the “Population Membrane Permeable-Phenotype (%)” value [6] was 10% and the “Population Mitochondria Different-Phenotype (%)” value [6] was 13%. For the same molecule, the “Population Mitotic Cells (%)” value [6] was 78%, the “Population Normal (%)” value [6] was 95% and the “Population Pyknosed Nuclei (%)” value [6] was 25%. The “Population Tubulin-Different-Phenotype (%)” value [6] was 28%, the “Total Cell Count” value [6] was 250 and the “Population Apoptotic (%)” value [7] was 33%. The “Population Fragmented Nuclei (%)” value [7] was 12%, the “Population Healthy Nuclei (%)” value [7] was 50% and the “Population Hoechst High Intensity Objects (%)” value [7] was 11%. The “Population Membrane Permeable-Phenotype (%)” value [7] was 4%, the “Population Mitochondria Different-Phenotype (%)” value [7] was 37% and the “Population Mitotic Cells (%)” value [7] was 66%. The “Population Normal (%)” value [7] was 88%, the “Population Pyknosed Nuclei (%)” value [7] was 37% and the “Population Tubulin-Different-Phenotype (%)” value [7] was 22%. For the same molecule, the “Total Cell Count” value [7] was 256, the “Population Apoptotic (%)” value [8] was 9% and the “Population Fragmented Nuclei (%)” value [8] was 2%. The “Population Healthy Nuclei (%)” value [8] was 68%, the “Population Hoechst High Intensity Objects (%)” value [8] was 3% and the “Population Membrane Permeable-Phenotype (%)” value [8] was 3%. For the same molecule, the “Population Mitochondria Different-Phenotype (%)” value [8] was 11%, the “Population Mitotic Cells (%)” value [8] was 90% and the “Population Normal (%)” value [8] was 96%. For the same molecule, the “Population Pyknosed Nuclei (%)” value [8] was 29%, the “Population Tubulin-Different-Phenotype (%)” value [8] was 19% and the “Total Cell Count” value [8] was 291. For the same molecule, the “Population Apoptotic (%)” value [9] was 45%, the “Population Fragmented Nuclei (%)” value [9] was 21% and the “Population Healthy Nuclei (%)” value [9] was 36%. The “Population Hoechst High Intensity Objects (%)” value [9] was 16%, the “Population Membrane Permeable-Phenotype (%)” value [9] was 1% and the “Population Mitochondria Different-Phenotype (%)” value [9] was 22%. For the same molecule, the “Population Mitotic Cells (%)” value [9] was 54%, the “Population Normal (%)” value [9] was 83% and the “Population Pyknosed Nuclei (%)” value [9] was 41%. The “Population Tubulin-Different-Phenotype (%)” value [9] was 24%, the “Total Cell Count” value [9] was 228 and the “Population Apoptotic (%)” value [10] was 7%. The “Population Fragmented Nuclei (%)” value [10] was 7%, the “Population Healthy Nuclei (%)” value [10] was 84% and the “Population Hoechst High Intensity Objects (%)” value [10] was 3%. The “Population Membrane Permeable-Phenotype (%)” value [10] was 10%, the “Population Mitochondria Different-Phenotype (%)” value [10] was 4% and the “Population Mitotic Cells (%)” value [10] was 92%. The “Population Normal (%)” value [10] was 96%, the “Population Pyknosed Nuclei (%)” value [10] was 8% and the “Population Tubulin-Different-Phenotype (%)” value [10] was 21%. For the same molecule, the “Total Cell Count” value [10] was 472, the “Population Apoptotic (%)” value [11] was 36% and the “Population Fragmented Nuclei (%)” value [11] was 15%. For the same molecule, the “Population Healthy Nuclei (%)” value [11] was 56%, the “Population Hoechst High Intensity Objects (%)” value [11] was 6% and the “Population Membrane Permeable-Phenotype (%)” value [11] was 1%. The “Population Mitochondria Different-Phenotype (%)” value [11] was 14%, the “Population Mitotic Cells (%)” value [11] was 63% and the “Population Normal (%)” value [11] was 93%. The “Population Pyknosed Nuclei (%)” value [11] was 27%, the “Population Tubulin-Different-Phenotype (%)” value [11] was 11% and the “Total Cell Count” value [11] was 351. The “Population Apoptotic (%)” value [12] was 10%, the “Population Fragmented Nuclei (%)” value [12] was 5% and the “Population Healthy Nuclei (%)” value [12] was 83%. The “Population Hoechst High Intensity Objects (%)” value [12] was 2%, the “Population Membrane Permeable-Phenotype (%)” value [12] was 4% and the “Population Mitochondria Different-Phenotype (%)” value [12] was 3%. For the same molecule, the “Population Mitotic Cells (%)” value [12] was 89%, the “Population Normal (%)” value [12] was 97% and the “Population Pyknosed Nuclei (%)” value [12] was 11%. The “Population Tubulin-Different-Phenotype (%)” value [12] was 12% and the “Total Cell Count” value [12] was 593.
